Assay results reported in ChEMBL document CHEMBL4390675, “Dopamine D4 Receptor-Selective Compounds Reveal Structure-Activity Relationships that Engender Agonist Efficacy” (J Med Chem, 2019).
Active and inactive are the calls of the source. The rule behind the calls is not given here.

Experiments:
[1] = biological target: T1, D(4) dopamine receptor (Homo sapiens) (UniProt P21917); experiment: Antagonist activity at human D4 receptor expressed in CHOK1 cells assessed as inhibition of dopamine-induced beta-arrestin recruitment measured after 90 mins by luminescence assay relative to control; format: cell-based; parameters: concentration or dose not given beside the values
T1 sequence (whole entry): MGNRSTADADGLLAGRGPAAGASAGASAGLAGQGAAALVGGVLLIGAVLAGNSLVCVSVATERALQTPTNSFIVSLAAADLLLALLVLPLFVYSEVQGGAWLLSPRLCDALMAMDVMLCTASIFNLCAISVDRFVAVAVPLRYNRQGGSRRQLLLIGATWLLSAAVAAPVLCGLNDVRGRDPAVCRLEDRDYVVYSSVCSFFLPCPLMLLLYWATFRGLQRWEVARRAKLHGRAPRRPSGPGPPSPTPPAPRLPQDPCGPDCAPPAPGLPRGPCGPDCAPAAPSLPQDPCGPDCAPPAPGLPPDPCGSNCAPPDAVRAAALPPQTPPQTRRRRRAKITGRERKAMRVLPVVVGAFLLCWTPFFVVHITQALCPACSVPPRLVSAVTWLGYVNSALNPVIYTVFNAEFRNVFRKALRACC

[2] = biological target: D(1A) dopamine receptor (Homo sapiens) (UniProt P21728); experiment: Antagonist activity at D1 receptor (unknown origin) stably expressed in CHOK1 cells assessed as inhibition of dopamine-induced beta-arrestin recruitment measured after 90 mins by luminescence assay; format: cell-based
D(4) dopamine receptor [3] = biological target: T2, D(4) dopamine receptor (Homo sapiens, UniProt P21917); experiment: Displacement of [3H]N-methylspiperone from human D4.4 receptor expressed in HEK293 cell membranes measured after 60 mins by scintillation counting method
T2 sequence (P21917 whole entry): T1 sequence (whole entry)
Summary of the method: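 Frozen HEK293 membranes stably expressing human D4.4R (30 μg/well) in EBSS-bicarbonate buffer, pH 7.4, were incubated with 0.4 nM [3H]N-methylspiperone and half-log compound dilutions (30% DMSO vehicle) for 60 min at room temperature. Nonspecific binding was defined by 10 μM (+)-butaclamol. Samples were filtered on GF/B filters and counted by scintillation.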

D(3) dopamine receptor [4] = biological target: T3, D(3) dopamine receptor (Homo sapiens, UniProt P35462); experiment: Agonist activity at human D3 receptor expressed in CHOK1 cells assessed as induction of beta-arrestin recruitment measured after 90 mins by luminescence assay; format: cell-based; conditions: read-out: EC50
Summary of the method: (§1)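 PathHunter enzyme-complementation assay in CHO-K1 cells stably expressing human D2R long isoform, D3R or D4R, seeded overnight in Ham's F12/10% FBS. Compounds were diluted in PBS with 0.2 μM sodium metabisulfite and applied at multiple concentrations for 90 min at 37 °C. Detection reagent was added for 45–60 min at room temperature, then luminescence was read. Values are % of maximal dopamine response, from nonlinear regression of triplicate runs, mean ± SEM, n = 3–4.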

D(4) dopamine receptor [5] = biological target: T2, D(4) dopamine receptor; experiment: Agonist activity at human D4 receptor expressed in CHOK1 cells assessed as inhibition of forskolin-induced cAMP accumulation measured after 30 mins by Eu-cAMP tracer based TR-FRET assay; format: functional, cell-based; conditions: read-out: EC50
Summary of the method: (§2)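 LANCE Ultra TR-FRET cAMP assay in CHO-K1 cells stably expressing human D2R long isoform or D4R. Cells were plated in HBSS/5 mM HEPES/0.2 μM metabisulfite, then immediately given compound plus forskolin (10 μM final) for 30 min at room temperature. Eu-cAMP tracer and ULight-anti-cAMP were added for 2 h in the dark. Values are % of maximal dopamine signal, nonlinear regression of triplicate runs, n = 3–4.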

D(4) dopamine receptor [6] = biological target: T2, D(4) dopamine receptor; experiment: Displacement of [3H](R)-(+)-7-OH-DPAT from human D4.4 receptor expressed in HEK293 cell membranes measured after 90 mins by scintillation counting method
Summary of the method: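 HEK293 cells stably expressing human D4.4R; membranes used fresh in 50 mM Tris, 10 mM MgCl2, 1 mM EDTA, pH 7.4. 60 μg protein/well with 3 nM [3H]-(R)-(+)-7-OH-DPAT (final), half-log dilutions in 30% DMSO, in triplicate. 90 min at room temperature, then GF/B filtration. Nonspecific binding with 10 μM (+)-butaclamol.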

D(3) dopamine receptor [7] = biological target: T3, D(3) dopamine receptor; experiment: Displacement of [3H](R)-(+)-7-OH-DPAT from human D3 receptor expressed in HEK293 cell membranes measured after 90 mins by scintillation counting method
Summary of the method: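 Fresh HEK293 hD3R membranes (40 μg/well) in 50 mM Tris, 10 mM MgCl2, 1 mM EDTA, pH 7.4 were incubated with 0.5 nM [3H]-(R)-(+)-7-OH-DPAT and half-log compound dilutions in 30% DMSO for 90 min at room temperature. Nonspecific binding was defined with 10 μM (+)-butaclamol. Samples were filtered on PEI-soaked GF/B filters and counted by scintillation.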

D(3) dopamine receptor [8] = biological target: T3, D(3) dopamine receptor; experiment: Antagonist activity at human D3 receptor expressed in CHOK1 cells assessed as inhibition of dopamine-induced beta-arrestin recruitment measured after 90 mins by luminescence assay relative to control; format: cell-based
Summary of the method: (§3)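 Antagonist-mode PathHunter β-arrestin assay in CHO-K1 cells stably expressing human D2R long isoform or D3R, seeded overnight. Compound dilutions in PBS with 0.2 μM metabisulfite were co-incubated with an EC80 dopamine concentration for 90 min at 37 °C. Detection reagent was added for 45–60 min at room temperature, then luminescence was read. Values are % of dopamine EC80 response, from nonlinear regression of triplicate runs, n = 3–4.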

D(3) dopamine receptor [9] = biological target: T3, D(3) dopamine receptor; experiment: Antagonist activity at human D3 receptor expressed in CHOK1 cells assessed as inhibition of dopamine-induced beta-arrestin recruitment measured after 90 mins by luminescence assay; format: cell-based; conditions: read-out: IC50; summary of the method: as §3
[10] = biological target: T1, D(4) dopamine receptor (Homo sapiens); experiment: Antagonist activity at human D4 receptor expressed in CHOK1 cells assessed as suppression of dopamine-induced inhibition of forskolin-stimulated cAMP accumulation measured after 30 mins by Eu-cAMP tracer based TR-FRET assay relative to dopamine; format: functional, cell-based; parameters: concentration or dose not given beside the values
[11] = biological target: T1, D(4) dopamine receptor (Homo sapiens); experiment: Agonist activity at human D4 receptor expressed in CHOK1 cells assessed as induction of beta-arrestin recruitment measured after 90 mins by luminescence assay relative to control; format: cell-based; summary of the method: as §1
D(3) dopamine receptor [12] = biological target: T3, D(3) dopamine receptor; experiment: Agonist activity at human D3 receptor expressed in CHOK1 cells assessed as induction of beta-arrestin recruitment measured after 90 mins by luminescence assay relative to control; format: cell-based; summary of the method: as §1
[13] = biological target: D(1B) dopamine receptor (Homo sapiens) (UniProt P21918); experiment: Antagonist activity at D5 receptor (unknown origin) stably expressed in CHOK1 cells assessed as inhibition of dopamine-induced beta-arrestin recruitment measured after 90 mins by luminescence assay; format: cell-based
[14] = biological target: D(1B) dopamine receptor (Homo sapiens) (UniProt P21918); experiment: Agonist activity at D5 receptor (unknown origin) stably expressed in CHOK1 cells assessed as induction of beta-arrestin recruitment measured after 90 mins by luminescence assay; format: cell-based
D(2) dopamine receptor [15] = biological target: T4, D(2) dopamine receptor (Homo sapiens, UniProt P14416); experiment: Agonist activity at human D2L receptor expressed in CHOK1 cells assessed as inhibition of forskolin-induced cAMP accumulation measured after 30 mins by Eu-cAMP tracer based TR-FRET assay relative to dopamine; format: cell-based; conditions: 0.5 h
D(4) dopamine receptor [16] = biological target: T2, D(4) dopamine receptor; experiment: Agonist activity at human D4 receptor expressed in CHOK1 cells assessed as induction of beta-arrestin recruitment measured after 90 mins by luminescence assay; format: cell-based; conditions: read-out: EC50; summary of the method: as §1
D(3) dopamine receptor [17] = biological target: T3, D(3) dopamine receptor; experiment: Displacement of [3H]N-methylspiperone from human D3 receptor expressed in HEK293 cell membranes measured after 60 mins by scintillation counting method
Summary of the method: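 HEK293 cells stably expressing human D3R; membranes in EBSS buffer pH 7.4, stored at −80 °C. 20 μg protein/well with 0.4 nM [3H]N-methylspiperone (final), half-log dilutions in 30% DMSO, in triplicate. 60 min at room temperature, then GF/B filtration. Nonspecific binding with 10 μM (+)-butaclamol.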

D(2) dopamine receptor [18] = biological target: T4, D(2) dopamine receptor; experiment: Agonist activity at human D2L receptor expressed in CHOK1 cells assessed as induction of beta-arrestin recruitment measured after 90 mins by luminescence assay relative to control; format: cell-based
Summary of the method: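 PathHunter enzyme-complementation assay in CHO-K1 cells stably expressing human D2R long isoform, seeded 2625 cells/well and incubated overnight. Compounds diluted in PBS with 0.2 μM sodium metabisulfite, tested at multiple concentrations, 90 min at 37 °C. Detection reagent then 45–60 min at room temperature, luminescence read. Normalized to maximal dopamine response. Nonlinear regression of triplicate runs, n = 3–4.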

D(4) dopamine receptor [19] = biological target: T2, D(4) dopamine receptor; experiment: Antagonist activity at human D4 receptor expressed in CHOK1 cells assessed as suppression of dopamine-induced inhibition of forskolin-stimulated cAMP accumulation measured after 30 mins by Eu-cAMP tracer based TR-FRET assay; format: functional, cell-based
D(4) dopamine receptor [20] = biological target: T2, D(4) dopamine receptor; experiment: Antagonist activity at human D4 receptor expressed in CHOK1 cells assessed as inhibition of dopamine-induced beta-arrestin recruitment measured after 90 mins by luminescence assay; format: cell-based; conditions: read-out: IC50
[21] = biological target: D(1A) dopamine receptor (Homo sapiens) (UniProt P21728); experiment: Agonist activity at D1 receptor (unknown origin) stably expressed in CHOK1 cells assessed as induction of beta-arrestin recruitment measured after 90 mins by luminescence assay; format: cell-based
[22] = biological target: T1, D(4) dopamine receptor (Homo sapiens); experiment: Agonist activity at human D4 receptor expressed in CHOK1 cells assessed as inhibition of forskolin-induced cAMP accumulation measured after 30 mins by Eu-cAMP tracer based TR-FRET assay relative to dopamine; format: functional, cell-based; summary of the method: as §2

T3 sequence (P35462 whole entry, canonical isoform): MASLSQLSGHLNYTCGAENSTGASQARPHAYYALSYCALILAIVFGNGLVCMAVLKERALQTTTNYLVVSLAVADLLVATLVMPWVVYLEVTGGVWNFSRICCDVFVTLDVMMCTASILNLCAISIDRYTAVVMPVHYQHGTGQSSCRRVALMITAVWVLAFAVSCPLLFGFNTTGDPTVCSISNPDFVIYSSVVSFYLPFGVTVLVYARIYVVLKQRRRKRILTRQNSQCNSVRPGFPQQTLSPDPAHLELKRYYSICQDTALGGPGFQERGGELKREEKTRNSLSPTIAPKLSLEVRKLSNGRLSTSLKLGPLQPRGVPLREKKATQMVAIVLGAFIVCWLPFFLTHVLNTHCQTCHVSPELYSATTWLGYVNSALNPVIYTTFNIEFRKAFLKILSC
D(1B) dopamine receptor (Homo sapiens), sequence (P21918 whole entry): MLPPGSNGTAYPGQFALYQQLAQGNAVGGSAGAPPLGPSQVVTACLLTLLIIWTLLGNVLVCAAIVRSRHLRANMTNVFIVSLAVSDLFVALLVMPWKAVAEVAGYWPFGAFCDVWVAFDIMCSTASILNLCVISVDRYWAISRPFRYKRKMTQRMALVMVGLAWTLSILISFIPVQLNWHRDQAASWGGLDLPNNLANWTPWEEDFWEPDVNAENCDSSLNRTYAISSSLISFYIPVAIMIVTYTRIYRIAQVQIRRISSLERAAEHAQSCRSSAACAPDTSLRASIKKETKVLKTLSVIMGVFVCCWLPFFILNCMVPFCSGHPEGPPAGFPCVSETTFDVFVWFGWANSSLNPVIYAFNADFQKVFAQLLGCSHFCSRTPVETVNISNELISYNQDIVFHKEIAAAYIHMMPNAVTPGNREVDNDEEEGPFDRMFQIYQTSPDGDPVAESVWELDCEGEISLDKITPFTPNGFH
D(1A) dopamine receptor (Homo sapiens), sequence (P21728 whole entry): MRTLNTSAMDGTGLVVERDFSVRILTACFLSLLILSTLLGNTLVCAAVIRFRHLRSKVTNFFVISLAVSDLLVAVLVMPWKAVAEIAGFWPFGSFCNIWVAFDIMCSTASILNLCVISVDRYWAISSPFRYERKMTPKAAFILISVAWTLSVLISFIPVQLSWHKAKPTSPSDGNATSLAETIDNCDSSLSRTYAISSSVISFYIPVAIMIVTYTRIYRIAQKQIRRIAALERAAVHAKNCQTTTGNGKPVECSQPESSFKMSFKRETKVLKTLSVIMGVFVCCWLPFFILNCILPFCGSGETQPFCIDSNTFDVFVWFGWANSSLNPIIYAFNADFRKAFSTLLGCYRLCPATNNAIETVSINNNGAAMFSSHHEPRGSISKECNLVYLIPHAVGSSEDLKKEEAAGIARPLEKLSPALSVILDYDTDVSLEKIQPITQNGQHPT
T4 sequence (P14416 whole entry): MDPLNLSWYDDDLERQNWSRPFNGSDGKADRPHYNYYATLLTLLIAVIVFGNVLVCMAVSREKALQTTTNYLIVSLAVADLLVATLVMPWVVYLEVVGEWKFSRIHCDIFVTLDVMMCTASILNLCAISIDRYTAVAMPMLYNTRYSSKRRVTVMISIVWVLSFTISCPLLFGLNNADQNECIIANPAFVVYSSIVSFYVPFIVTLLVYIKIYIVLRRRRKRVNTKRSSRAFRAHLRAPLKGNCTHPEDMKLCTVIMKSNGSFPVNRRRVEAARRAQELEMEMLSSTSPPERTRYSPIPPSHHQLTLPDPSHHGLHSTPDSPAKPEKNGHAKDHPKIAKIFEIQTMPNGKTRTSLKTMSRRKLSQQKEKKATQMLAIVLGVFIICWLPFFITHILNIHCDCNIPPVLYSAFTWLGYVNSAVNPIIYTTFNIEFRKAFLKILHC

With `Cc1cccc(NC(=O)CN2CCN(c3ncccn3)CC2)c1` the inhibition [1] was 80.6%, the inhibition [2] was “inactive” and the Ki (D(4) dopamine receptor [3]) was 318 nM. It also gave an EC50 (D(3) dopamine receptor [4]) of 5580 nM, an EC50 (D(4) dopamine receptor [5]) of 3.4 nM and a Ki (D(4) dopamine receptor [6]) of 5.66 nM. For the same compound, the Ki (D(3) dopamine receptor [7]) was 5990 nM, the inhibition (D(3) dopamine receptor [8]) was “inactive” and the IC50 (D(3) dopamine receptor [9]) was over 100000 nM. It also gave an inhibition [10] of 45%, an Emax [11] of 24.7% and an Emax (D(3) dopamine receptor [12]) of 58.4%. For the same compound, the inhibition [13] was “inactive”, the Activity [14] was “inactive” and the Emax (D(2) dopamine receptor [15]) was 54.4%. For the same compound, the EC50 (D(4) dopamine receptor [16]) was 278 nM, the Ki (D(3) dopamine receptor [17]) was over 10000 nM and the Emax (D(2) dopamine receptor [18]) was 39.6%. For the same compound, the IC50 (D(4) dopamine receptor [19]) was 463 nM, the IC50 (D(4) dopamine receptor [20]) was 197 nM and the Activity [21] was “inactive”. For the same compound, the Emax [22] was 64.6%.
